B1: tRNA (parent)
chain: GUUCCGUUGGCGUAAUGGUAACGCGUCUCCCUCCUAAGGAGAAGACUGCGGGUUCGAGUCCCGUACGGAACG

This sample holds only a part of the variants without activity. Where only a bound is given, the exact number is not on record here.

In this series the parent is B1. Briefly: yeast fitness relative to wild type (ratio to wild type); higher = fitter; tRNA-Arg(CCU), competitive growth, 37 C, YPD. The method, boiled down:
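The tRNA-Arg(CCU) gene variants were made by chemical synthesis with a 3% per-site mutation rate at 69 sites and inserted at the native genomic locus of Saccharomyces cerevisiae. After pooling, the strains were competed in YPD at 37°C for 24 hours in six parallel replicates. Gene amplicons from the start population and each end population were read by 100-nucleotide paired-end sequencing, and Darwinian fitness relative to wild type was taken from genotype frequency changes. Genotypes needed ≥ 100 starting reads, and estimates < 0.5 were set to 0.5.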
For GUUCCGUUGGCGUAAUGGUAACGCGUGUCCCUCCUGAGGAGAAGACUGCGGCUUCGAGUCCCGUACGGAACG [C27G A36G G52C], the yeast fitness was at most 0.5.
In the case of GUUCCGUUGGCGUAAUGGUAACGCGUAUCCCUCCUAAGGAGAAGACUGCGGGUCCGAGUCCCGUAAGGAACG [C27A U54C C66A], the yeast fitness was at most 0.5.
As for GUUCCGUUGGCGUAAUGGUAACGCGUAUCCCUCCCAAGGAGUAGACUGCGGGUUCGAGUCCCGUACGGAACG [C27A U35C A42U], the yeast fitness was at most 0.5.
With GUUCCGUUGGCGUAAUGGUAACGCGUAUCCCUCCAAAGGAGAAGACUACGGGUUCGAGCCCCGUACGGAACG [C27A U35A G48A U59C], the yeast fitness stood at 0.567.
Consider GUUCCGUUGGCGUAAUGGUAACGCGUGUCCCUCCUAAGGCGAAGACUGCGGGUUCGAGUCCCGUACGGAACG [C27G A40C], for which the yeast fitness was found to be 0.575.
The result for GUUCCGUUGGCGUAAUGGUAACGCGUACGCCUCCUAAGGAGAAGACUGCGGGUUCGAGUCCCGUACGGAACG [C27A U28C C29G] reads 0.633; that for GUUCCGUUGGCGUAAUGGUAACGCGUACGCCUCCUAAGGAGAAGACUGCGGGUUCGAGUCCCGUUCGGAACG [C27A U28C C29G A65U], at most 0.5.
GUUCCGUUGGCGUAAUGGUAACGCGUAUCCCUCCCAAGGAGAAGACUGCGGGUUCGAGUCCCGUACGGAACG [C27A U35C]: the yeast fitness was determined as 0.735.
Take GUUCCGUUGGCGUAAUGGUAACGCGUAUCCCUCCAAAGGAGAAGACUGCGGGUUCGAGUCCCGUACGGAACG [C27A U35A]: the yeast fitness was 0.662.
Regarding GUUCCGUUGGCGUAAUGGUAACGCGUGUCCCUCCUCAGGAGAAGACUCCGGGUUCGAGUCCCGUACGGAACG [C27G A36C G48C], the yeast fitness is at most 0.5.
Consider GUUCCGUUGGCGUAAUGGUAACGCGUAUCCCUCCUAAGGAGAAGACUGCGGGAUCGAGUCCCGUACGGAACG [C27A U53A], for which the yeast fitness worked out at 0.639.
Turning to GUUCCGUUGGCGUAAUGGUAACGCGUGUCCCUCCUAGGGAGAAGACUGCGGGUUCGAGUCCCGUACGGAACG [C27G A37G], the yeast fitness was found to be 0.678.
Regarding GUUCCGUUGGCGUAAUGGUAACGCGUGUCCCUCCUAUGGAGAAGACUGCGGGUUCGAGUCCCGUACGGAACG [C27G A37U], the yeast fitness amounted to 0.591.
The same measure for GUUCCGUUGGCGUAAUGGUAACGCGUGUCCCUCCUAAGGAGAAGACUGCGGGUUCGAGUCCCGUACGGAACG [C27G]: 0.644; for GUUCCGUUGGCGUAAUGGUAACGCGUACGCCUCCUAAGGAGAAGACUGCGGGUUCGAGUCCCGUACGGAGCG [C27A U28C C29G A70G]: at most 0.5; for GUUCCGUUGGCGUAAUGGUAACGCGUGUCCCUCCUGAGGAGAAGACUGCGGGUUCGAGUCCCGUACGAAACG [C27G A36G G68A]: at most 0.5.
The result for GUUCCGUUGGCGUAAUGGUAACGCGUGUCCCUCCUAUGGAGAAGACUGGGGGUUCGAGUCCCGUACGGAACG [C27G A37U C49G] reads at most 0.5; that for GUUCCGUUGGCGUAAUGGUAACGCGUGUCCCUCCUACGAAGAAGCCUGCGGGUUCGAGUCCCGUUCGGAACG [C27G A37C G39A A45C A65U], at most 0.5.
The result for GUUCCGUUGGCGUAAUGGUAACGCGUGUCCCUCCUAGGGAGAAGACUGCGGGUUCGAGUCCCGUAUGGAACG [C27G A37G C66U] reads 0.538; that for GUUCCGUUGGCGUAAUGGUAACGCGUGUCCCUCCUUAGCAGAAGACUGCGGGUUCGAGUCCCGUACGGAACG [C27G A36U G39C], 0.526; that for GUUCCGUUGGCGUAAUGGUAACGCGUAUCCCUCCUAAGGAGAAGACUGCGGGUUCGAGUCCCGAACGGAACG [C27A U64A], 0.748.
On to GUUCCGUUGGCGUAAUGGUAACGCGUAUCCCUCCUAAGGAGAAGACUGCGGGUUCGAGUCCCGGACGGAACG [C27A U64G], for which the yeast fitness amounted to 0.65.
GUUCCGUUGGCGUAAUGGUAACGCGUGUCCCUCCUACGGAGGAGACUCCGGGUUCGAGCCCCGUACGGAACG [C27G A37C A42G G48C U59C]: the yeast fitness turned out to be 0.533.
In the case of GUUCCGUUGGCGUAAUGGUAACGCGUAUCCCUCCCAUGGAGAAGACUGUGGGUUUGAGUGCCGUCCGGAACG [C27A U35C A37U C49U C55U C60G A65C], the yeast fitness is at most 0.5.
Take GUUCCGUUGGCGUAAUGGUAACGCGUAGCCCUCCUAAGGAGAAGACUGCGGGUUCGAGUCCCGUACGGAACG [C27A U28G]: the yeast fitness was determined as 0.66.
Turning to GUUCCGUUGGCGUAAUGGUAACGCGUGUCCCUCCUGAGGAGAAGACUGCGGGUUCGAGUCCCGUGCGGAACG [C27G A36G A65G], the yeast fitness is at most 0.5.
Regarding GUUCCGUUGGCGUAAUGGUAACGCGUGUCCCUCCUAGGGAGAAGACUGCGGUUUCGAGUCCCGUACGGAACG [C27G A37G G52U], the yeast fitness is at most 0.5.
For the variant GUUCCGUUGGCGUAAUGGUAACGCGUAUCCCUCCUAAGGAGAAGACUGCGGGUUCGAGGCCCGUACGGAACG [C27A U59G], the yeast fitness was found to be 0.778.
With GUUCCGUUGGCGUAAUGGUAACGCGUAUCCCUCCUAAGGAGAAGACUGCGGGUUCGAGCCCCGUACGGAACG [C27A U59C], the yeast fitness was 0.883.
The same measure for GUUCCGUUGGCGUAAUGGUAACGCGUGUCCCUCCUAGGGAGAAGACUGCGGGUUCGAGUCCCGUACGGUACG [C27G A37G A69U]: 0.537; for GUUCCGUUGGCGUAAUGGUAACGCGUAUCCCCCCUAAGGAGCAGAUUGCGGGUUCGAGUCCUGUACGGAACG [C27A U32C A42C C46U C62U]: at most 0.5; for GUUCCGUUGGCGUAAUGGUAACGCGUGUCCCUCCUAAGGUGAAGACUGCGGGUUCGAGUCCCGUACGCAACG [C27G A40U G68C]: 0.523.
For GUUCCGUUGGCGUAAUGGUAACGCGUGUCCCUCCUACGGAGAAGACUCCGGGUUAGAGUCCCAUACGGAACG [C27G A37C G48C C55A G63A], the yeast fitness came to 0.526.
Turning to GUUCCGUUGGCGUAAUGGUAACGCGUGUCCCUCCUGAGGAGAAGACUGCGGGUUCGAGUCCCGUACUGAACG [C27G A36G G67U], the yeast fitness is at most 0.5.
For the variant GUUCCGUUGGCGUAAUGGUAACGCGUAUCCCACCUAAGGAGAAGACUGCGGGUUCGAGUCGCGCACGGAACG [C27A U32A C61G U64C], the yeast fitness was at most 0.5.
For the variant GUUCCGUUGGCGUAAUGGUAACGCGUAUCCCGCCUAAGGAGAAGACUGCGAGUUCCAGUCCCGUACGGAACG [C27A U32G G51A G56C], the yeast fitness is at most 0.5.
With GUUCCGUUGGCGUAAUGGUAACGCGUGUCCCUCCUAAGGGGAAGACUGCGGGUUCGAGUCCUGUUCGGAACG [C27G A40G C62U A65U], the yeast fitness is at most 0.5.
GUUCCGUUGGCGUAAUGGUAACGCGUAUCCCUCCCAAGGAGAAGACUGCGGGUUCGAGUCCCGAACGGAACG [C27A U35C U64A]: the yeast fitness was at most 0.5.

For the origin of these results see the RNAGym collection of RNA variant scans (doi:10.1126/science.aae0568).
